Test results: ChEMBL document CHEMBL1124389, “Spermexatin and spermexatol: new synthetic spermidine-based siderophore analogues” (1989)

Key:
Type in all cases: functional
Escherichia coli [1] = assay: Compound (1 mM) was tested for the ability to stimulate growth of Escherichia coli UT 2300 at 18 h
Method in brief: (§1)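 Disk-diffusion growth-promotion assay on E. coli RW 193 (FepA+) or its FepA− derivative UT2300. Cells were seeded at 10⁴/mL into Luria agar containing the iron chelator EDDA. Siderophores were dissolved in ethanol at 50, 10, 1 or 0.2 mM, spotted onto sterile disks, and the ethanol was evaporated. Plates were incubated 18 h at 37 °C and scored for growth around the disks. A 10 mM FeCl₃ disk served as positive control.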

Vibrio cholerae [2] = assay: Compound (1 mM) was tested for the ability to stimulate growth of Vibrio cholera 1510 at 18 h
Vibrio cholerae [3] = assay: Compound (10 mM) was tested for the ability to stimulate growth of Vibrio cholera 1510 at 18 h
Escherichia coli [4] = assay: Compound (10 mM) was tested for the ability to stimulate growth of Escherichia coli RW 193 at 18 h; method in brief: as §1
Vibrio cholerae [5] = assay: Compound (1 mM) was tested for the ability to stimulate growth of Vibrio cholera Lou 15 at 18 h
Vibrio cholerae [6] = assay: Compound (10 mM) was tested for the ability to stimulate growth of Vibrio cholera Lou 15 at 18 h
Escherichia coli [7] = assay: Compound (0.2 mM) was tested for the ability to stimulate growth of Escherichia coli RW 193 at 18 h; method in brief: as §1
Escherichia coli [8] = assay: Compound (50 mM) was tested for the ability to stimulate growth of Escherichia coli RW 193 at 18 h; method in brief: as §1
Escherichia coli [9] = assay: Compound (10 mM) was tested for the ability to stimulate growth of Escherichia coli UT 2300 at 18 h; method in brief: as §1
Escherichia coli [10] = assay: Compound (1 mM) was tested for the ability to stimulate growth of Escherichia coli RW 193 at 18 h; method in brief: as §1
Vibrio cholerae [11] = assay: Compound (0.2 mM) was tested for the ability to stimulate growth of Vibrio cholera Lou 15 at 18 h
Vibrio cholerae [12] = assay: Compound (50 mM) was tested for the ability to stimulate growth of Vibrio cholera 1510 at 18 h
Escherichia coli [13] = assay: Compound (0.2 mM) was tested for the ability to stimulate growth of Escherichia coli UT 2300 at 18 h; method in brief: as §1
Escherichia coli [14] = assay: Compound (50 mM) was tested for the ability to stimulate growth of Escherichia coli UT 2300 at 18 h; method in brief: as §1
Vibrio cholerae [15] = assay: Compound (50 mM) was tested for the ability to stimulate growth of Vibrio cholera Lou 15 at 18 h
Vibrio cholerae [16] = assay: Compound (0.2 mM) was tested for the ability to stimulate growth of Vibrio cholera 1510 at 18 h
Vibrio cholerae [17] = assay: Compound (1 mM) was tested for the ability to stimulate growth of Vibrio cholera Lou 15 at 42h
Vibrio cholerae [18] = assay: Compound (0.2 mM) was tested for the ability to stimulate growth of Vibrio cholera Lou 15 at 42h
Vibrio cholerae [19] = assay: Compound (10 mM) was tested for the ability to stimulate growth of Vibrio cholera Lou 15 at 42h

SMILES | Growth zone (Escherichia coli [1]) | Growth zone (Vibrio cholerae [2]) | Growth zone (Vibrio cholerae [3]) | Growth zone (Escherichia coli [4]) | Growth zone (Vibrio cholerae [5]) | Growth zone (Vibrio cholerae [6]) | Growth zone (Escherichia coli [7]) | Growth zone (Escherichia coli [8]) | Growth zone (Escherichia coli [9]) | Growth zone (Escherichia coli [10]) | Growth zone (Vibrio cholerae [11]) | Growth zone (Vibrio cholerae [12]) | Growth zone (Escherichia coli [13]) | Growth zone (Escherichia coli [14]) | Growth zone (Vibrio cholerae [15]) | Growth zone (Vibrio cholerae [16]) | Growth zone (Vibrio cholerae [17]) | Growth zone (Vibrio cholerae [18]) | Growth zone (Vibrio cholerae [19])
CN(O)C(=O)CCC(=O)NCCCCN(CCCNC(=O)CCC(=O)N(C)O)C(=O)CCC(=O)N(C)O | 0 mm | 0 mm | 0 mm | 0 mm | 17 mm | 17 mm | 0 mm | 12 mm | 0 mm | 0 mm | 16 mm | 0 mm | 0 mm | 12 mm | 19 mm | 0 mm |  |  | 
CC1OC(c2cccc(O)c2O)=NC1C(=O)NCCCN(CCCNC(=O)c1cccc(O)c1O)C(=O)C1N=C(c2cccc(O)c2O)OC1C (centres undefined) [VIBRIOBACTIN] | 0 mm | 0 mm | 0 mm | 0 mm | 32 mm | 32 mm | 0 mm | 0 mm | 0 mm | 0 mm | 32 mm | 0 mm | 0 mm | 0 mm |  | 0 mm |  |  | 
CN(O)C(=O)CCC(=O)N(CCCCNC(=O)c1cccc(O)c1O)CCCNC(=O)c1cccc(O)c1O [SPERMEXATOL] | 0 mm | 0 mm | 0 mm | 12 mm |  |  | 0 mm | 21 mm | 0 mm | 0 mm |  | 28 mm | 0 mm | 0 mm | 36 mm | 0 mm | 0 mm | 0 mm | 0 mm
CN(O)C(=O)CCCC(=O)NCCCCN(CCCNC(=O)CCCC(=O)N(C)O)C(=O)CCCC(=O)N(C)O | 0 mm | 0 mm | 0 mm | 10 mm |  |  | 0 mm | 18 mm | 10 mm | 0 mm |  | 12 mm | 0 mm | 16 mm | 12 mm | 0 mm | 0 mm | 0 mm | 0 mm
O=C(N[C@H]1COC(=O)[C@@H](NC(=O)c2cccc(O)c2O)COC(=O)[C@@H](NC(=O)c2cccc(O)c2O)COC1=O)c1cccc(O)c1O [ENTEROBACTIN] | 0 mm | 0 mm | 0 mm |  | 22 mm | 28 mm | 28 mm |  | 0 mm | 40 mm | 0 mm |  | 0 mm |  |  | 0 mm |  |  | 
